Bioassay records (PubChem)
Shown are actives, neighbours in structure and some others; about 2.3% of the full set was active somewhere.
E coli WT exp: growth inhibitors of E. coli BW25113 wild type. OD600 absorbance. growth inhibition, % at 100 µM. 98,000 tested, 0.15% active;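 active = growth inhibition above about 50% at one test dose, limit read from the data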;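 also: growth measured after 20 h incubation at 37 °C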
Ecoli tolC: growth inhibitors of E. coli BW25113 tolC mutant; OD615; growth inhibition, % at 10 µM (by protocol); 65,000 tested, 2.2% active;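 active = growth inhibition at or above a cutoff equal to the mean over every tested compound plus 3 SD, cut at about 60% in these data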;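 also: growth measured after 20 h incubation at 37 °C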
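System: E. coli ΔtolC::kan strain BW25113; Buffer or medium: LB broth supplemented with 50 µg/mL kanamycin; Compound: 10 µM final, single dose; Incubation: bacterial growth with compound for 20 h at 37 °C; Signal: A615 absorbance measurement; Evaluation: growth inhibition in percent.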
Pyk2 oligo antag: antagonists of human Pyk2 oligomerization; z-score (the deposit names both 25 µM and 10 µM); Q293 cells, Pyk2 FERM NanoBiT luminescence; active compounds read low; 99,000 tested, 0.83% active; AID 1347419;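 active = Z-score of -3 or lower, scaled per plate to the spread of control and sample wells; inactive = z-score above -3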;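 also: negative z-score means lost luminescence so less FERM oligomerization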
Mac1 fbg enh: CD11b/CD18-fibrinogen binding enhancement | P05107+P11215 | AID 1499 | 93,000 tested, 0.07% active | K562 CD11b/CD18 adhesion to fibrinogen, ATPlite luminescence | activation, % at 10 µM;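 active = 10 µM primary screen giving 50% or more activity, confirmed by 40% or more on retest at that dose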
Target sequence (P05107 whole entry, looked up, other chains not shown): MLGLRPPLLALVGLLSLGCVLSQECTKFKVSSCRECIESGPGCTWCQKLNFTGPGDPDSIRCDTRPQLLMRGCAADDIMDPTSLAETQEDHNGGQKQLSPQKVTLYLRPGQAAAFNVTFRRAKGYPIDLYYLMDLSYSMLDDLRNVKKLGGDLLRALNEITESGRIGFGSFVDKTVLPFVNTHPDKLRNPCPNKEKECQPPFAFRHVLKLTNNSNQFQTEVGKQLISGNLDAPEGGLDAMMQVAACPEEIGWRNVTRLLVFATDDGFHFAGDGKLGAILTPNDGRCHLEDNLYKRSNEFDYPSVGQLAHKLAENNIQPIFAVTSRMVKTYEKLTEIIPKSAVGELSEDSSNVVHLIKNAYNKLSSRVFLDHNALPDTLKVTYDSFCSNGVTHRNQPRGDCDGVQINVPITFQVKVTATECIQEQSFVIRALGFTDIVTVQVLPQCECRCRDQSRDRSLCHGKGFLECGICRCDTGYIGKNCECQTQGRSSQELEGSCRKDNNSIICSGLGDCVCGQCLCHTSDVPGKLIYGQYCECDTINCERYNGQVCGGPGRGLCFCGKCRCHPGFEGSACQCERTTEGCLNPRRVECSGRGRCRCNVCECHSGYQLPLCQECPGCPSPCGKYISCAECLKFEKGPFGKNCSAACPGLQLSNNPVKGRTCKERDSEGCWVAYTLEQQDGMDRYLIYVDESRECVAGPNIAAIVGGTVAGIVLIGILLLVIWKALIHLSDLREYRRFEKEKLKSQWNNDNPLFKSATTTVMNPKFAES
CD11b adhes inh: CD11b/CD18-fibrinogen binding inhibition; inhibition, % at 10 µM; K562 CD11b/CD18 adhesion to fibrinogen, ATPlite luminescence; Mn2+ added to activate the integrin; P05107+P11215; 93,000 tested, 0.54% active;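 active = primary inhibition of 50% or more at 10 µM, then 40% or more on retest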
* hit, by the source's call.

What do the screens show for `COc1ccccc1-n1c(=O)oc2ccc(Cl)cc2c1=O`?
E coli WT exp: 46; Ecoli tolC: 100*; Pyk2 oligo antag: -0.37; Mac1 fbg enh: -12; CD11b adhes inh: 96*

What do the screens show for `O=S(=O)(Nc1ccc(Cc2ccncc2)cc1)c1ccc(Cl)c(Cl)c1`?
E coli WT exp: 4; Pyk2 oligo antag: -3*

Results for Cc1nc(N2CCN(c3ccccc3)CC2)nc2c1C(=O)CC(C)C2 (stereo unspecified) ?
E coli WT exp: 1; Ecoli tolC: 46; Pyk2 oligo antag: 0.07; Mac1 fbg enh: 0; CD11b adhes inh: -14

Results for c1ccc(Oc2cccc(OCCCCSc3ncccn3)c2)cc1 ?
E coli WT exp: 1; Pyk2 oligo antag: -3.3*; Mac1 fbg enh: 1; CD11b adhes inh: -4

How did CCOC(=O)C1=C(C)Nc2ccccc2N=C1NC(=O)Cc1ccc(OC)cc1 do in these assays?
Pyk2 oligo antag: -0.11; Mac1 fbg enh: -1; CD11b adhes inh: -2

What do the screens show for `COc1ccccc1N1CCN(c2nc(C)nc3c2oc2ccccc23)CC1`?
E coli WT exp: -3; Ecoli tolC: 97*; Pyk2 oligo antag: -1.2; Mac1 fbg enh: -3; CD11b adhes inh: 44

How did COc1ccc(NC(=O)c2ccc(Cl)c(S(=O)(=O)N3CCc4ccccc4C3)c2)cn1 do in these assays?
E coli WT exp: -10; Ecoli tolC: 62*; Pyk2 oligo antag: -1.9; Mac1 fbg enh: -8; CD11b adhes inh: 100

What do the screens show for `CCOC(=O)N1CCC(NC(=O)C2CCCN(Cc3nc(-c4cccc(Cl)c4)oc3C)C2)CC1` (stereo unspecified)?
E coli WT exp: 1; Ecoli tolC: 7; Mac1 fbg enh: -3; CD11b adhes inh: 60*

Results for Cc1cccc(OCCCCc2c(C)n[nH]c2C)c1C ?
E coli WT exp: 10; Ecoli tolC: 100*; Pyk2 oligo antag: -0.82; Mac1 fbg enh: -8; CD11b adhes inh: 90*

What do the screens show for `COC(=O)c1cccc(-n2nnnc2SCC(=O)Nc2nc3c(s2)CCCC3)c1`?
E coli WT exp: -5; Ecoli tolC: 84*; Pyk2 oligo antag: 0.97; Mac1 fbg enh: 6; CD11b adhes inh: 2

What do the screens show for `CC1=CC(C)(C)N(S(=O)(=O)c2ccc(F)cc2)c2ccc(C)cc21`?
E coli WT exp: -7; Pyk2 oligo antag: -0.42; Mac1 fbg enh: -3; CD11b adhes inh: 36

What do the screens show for `Cc1ccc(OCc2nc(C#N)c(NCCCn3ccnc3)o2)cc1`?
E coli WT exp: 1; Ecoli tolC: -6; Pyk2 oligo antag: -0.55; Mac1 fbg enh: -7; CD11b adhes inh: 13

Results for Cc1ccc(-c2noc(CN(C(=O)c3cccc(Br)c3)C(C)C)n2)cc1 ?
E coli WT exp: 0; Ecoli tolC: 78*; Mac1 fbg enh: 10; CD11b adhes inh: 8

What do the screens show for `Cc1ccc2c(c1)c1ncnc(N3CCN(c4ccccc4)CC3)c1n2C`?
E coli WT exp: -8; Ecoli tolC: 64*; Pyk2 oligo antag: 1.3; Mac1 fbg enh: -1; CD11b adhes inh: 2

How did O=S(=O)(Nc1nc2ccccc2nc1NCc1ccco1)c1ccc(Cl)cc1 do in these assays?
E coli WT exp: -5; Ecoli tolC: 96*; Pyk2 oligo antag: 0.65

Results for COc1ccc(Cl)cc1N1Cc2ccccc2C1 ?
E coli WT exp: -13; Pyk2 oligo antag: -1.1; Mac1 fbg enh: 48; CD11b adhes inh: -9

Results for COc1ccc(C(c2nnnn2Cc2ccccc2)N2CCN(C(=O)c3ccco3)CC2)cc1OC (stereo unspecified) ?
E coli WT exp: 9; Ecoli tolC: -3; Pyk2 oligo antag: -0.56; Mac1 fbg enh: 0; CD11b adhes inh: -6

How did CCOc1ccc(Br)cc1/C(C)=N\NC1=NCCN1 do in these assays?
E coli WT exp: -3; Pyk2 oligo antag: 0.93; Mac1 fbg enh: -6; CD11b adhes inh: 84*

How did COc1ccc(CC(=O)Nc2oc(-c3ccccc3)c(-c3ccccc3)c2C#N)cc1OC do in these assays?
E coli WT exp: -10; Ecoli tolC: 8; Pyk2 oligo antag: -3.3*

How did Cc1ccc(C(=O)NCCn2c(N)c(C#N)c3nc4ccccc4nc32)cc1 do in these assays?
Pyk2 oligo antag: -0.01

Results for CC(C)c1ccc(-c2noc(C3CCCN(C(=O)c4ccc(F)cc4F)C3)n2)cc1 (stereo unspecified) ?
E coli WT exp: -22; Ecoli tolC: 68*; Pyk2 oligo antag: -1.6; Mac1 fbg enh: -6; CD11b adhes inh: 77
